Wnt act: activators of Wnt/beta-catenin signaling; Wnt/beta-catenin reporter cell assay, activator, plate reader; activation, % at 9.35 µM; 300,000 tested, 1.2% active; AID 743398; in the data active means activation above about 30%, passing the limit was not always enough; inconclusive means no clear call, values can overlap the other calls;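 further: 0% = neutral control wells and 100% = positive control wells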
SR-BI DiI-HDL act: enhances SR-BI lipid uptake from DiI-HDL | 320,000 tested, 0.096% active | CHO ldlA[mSR-BI] cells, DiI-HDL uptake fluorescence, 3 h; 100 = double the neutral-control signal | activation, % at 12.5 µM;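 active means mean replicate activation of at least 60% and every replicate at or above 60%; inconclusive means mean or all-replicate condition met, but not both; inactive means mean below 60% and not all replicates reaching 60%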;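 further: 0% = median plate neutral-control signal and 100% = twice that signal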
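Assay system: LDL receptor-deficient CHO ldlA cells overexpressing murine SR-BI / Medium: BSA-supplemented, HEPES-buffered Ham's F12, pH 7.4 / Probe or stimulus: DiI-labelled HDL at 10 µg/mL final / Timing: compound with DiI-HDL co-incubation, 3 h at 37 °C / Technique: bottom-read cell fluorescence after medium removal, ex 550/em 595 nm / Measure: HDL uptake via cellular fluorescence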
SR-BI DiI inh: mouse SR-BI HDL lipid transfer inhibition | ldlA[mSR-BI] CHO cells, DiI-HDL uptake fluorescence, 3 h | 320,000 tested, 0.96% active | AID 488896 | Q61009 | inhibition, % at 12.5 µM;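 active means mean replicate inhibition of at least 70% and a set share of replicates each scoring 70 or more; inconclusive means meets just one of the two criteria; inactive means fails both criteria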;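 further: 0% = median of neutral control wells and 100% = median of positive control wells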
Target sequence (Q61009 whole entry, looked up): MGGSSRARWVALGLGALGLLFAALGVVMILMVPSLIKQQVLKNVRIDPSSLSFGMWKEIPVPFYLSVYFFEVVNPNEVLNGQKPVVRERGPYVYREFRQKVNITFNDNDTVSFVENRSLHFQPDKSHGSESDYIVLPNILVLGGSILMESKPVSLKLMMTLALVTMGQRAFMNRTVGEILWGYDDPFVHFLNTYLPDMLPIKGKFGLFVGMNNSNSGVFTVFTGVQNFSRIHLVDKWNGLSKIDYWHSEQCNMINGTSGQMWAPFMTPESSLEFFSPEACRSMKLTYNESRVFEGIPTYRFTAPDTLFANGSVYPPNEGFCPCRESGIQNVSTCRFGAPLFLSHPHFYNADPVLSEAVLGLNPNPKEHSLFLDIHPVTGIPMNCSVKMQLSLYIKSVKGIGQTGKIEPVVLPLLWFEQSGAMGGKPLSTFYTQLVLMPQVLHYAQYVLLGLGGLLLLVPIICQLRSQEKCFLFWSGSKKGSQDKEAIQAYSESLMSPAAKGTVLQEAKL
HSF1 activator: increases HSF-1 driven luciferase reporter signal; NIH3T3-HGL HSF-1 luciferase reporter, MG132, 8 h; 100% = twice DMSO control signal; activation, % at 9 µM; 300,000 tested, 1.7% active;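 active means mean replicate activation of at least 50% with a set share of replicates each reaching 50%; inconclusive means only one of those two conditions met; inactive means mean below 50% and too few replicates reaching it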;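 further: 0% = median of the neutral control wells and 100% = twice that signal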
MITF TRPM1 HTS: MITF TRPM1 promoter activation in melanoma cells; activation, % at 12.5 µM; 300,000 tested, 0.75% active; SK-MEL-5 TRPM1-promoter luciferase, 24 h; % of positive control, neutral wells = 0;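 active means mean activation of at least 80% with every replicate also reaching 80%; inconclusive means mean reaches 80% but some replicate falls short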;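 further: 0% = neutral control wells and 100% = parthenolide positive control wells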
The depositor's hits bear a star. Hits are enriched below; roughly 3.6% of the tested compounds scored in any of these assays.

Results for Cc1c(C(=O)NCc2ccc(C(C)C)cc2)sc(=O)n1Cc1ccc(S(=O)(=O)N(C)C)cc1 ?
Wnt act: -6

How did CCc1nc2ccc(C(=O)N(CC)CCN(C)C)cn2c1N(CC)C(=O)NCCc1ccccc1 do in these assays?
Wnt act: -1

What do the screens show for `COc1ccc(NC(=O)C(Sc2nnc3ccccn23)c2ccccc2)cc1Cl` (configuration not stated)?
Wnt act: -3; SR-BI DiI-HDL act: 82*; SR-BI DiI inh: -82; HSF1 activator: 10; MITF TRPM1 HTS: 4

What do the screens show for `O=C(CNC(=O)c1cc(Cl)cc([N+](=O)[O-])c1)NC1CC1`?
Wnt act: 4; SR-BI DiI inh: 6; MITF TRPM1 HTS: -6

What do the screens show for `Cc1ccc(C)n1-n1cnc2sc(-c3ccccc3)cc2c1=O`?
SR-BI DiI-HDL act: 15; SR-BI DiI inh: -15; HSF1 activator: 48; MITF TRPM1 HTS: 16

How did c1ccc(CSCc2nc3ccccc3[nH]2)cc1 do in these assays?
SR-BI DiI-HDL act: -11; SR-BI DiI inh: 11; HSF1 activator: 24; MITF TRPM1 HTS: 111*

What do the screens show for `Cc1ccc(OCC(=O)Nc2ccc(C)c(S(=O)(=O)N3CCCCCC3)c2)c([N+](=O)[O-])n1`?
Wnt act: -2; SR-BI DiI-HDL act: -74; SR-BI DiI inh: 74*; HSF1 activator: 7; MITF TRPM1 HTS: -3

Results for Nc1ccc2c(c1)C(O)c1cccc(C(=O)O)c1-2 (configuration not stated) ?
Wnt act: -2; SR-BI DiI-HDL act: -1; SR-BI DiI inh: 1; MITF TRPM1 HTS: 0

How did CCN(C(=O)CSc1ncccc1C(=O)Oc1cccc([N+](=O)[O-])c1)c1cccc(C)c1 do in these assays?
Wnt act: -1; SR-BI DiI-HDL act: 18; SR-BI DiI inh: -18; HSF1 activator: 60*; MITF TRPM1 HTS: -1

How did COCc1cc(N2CCN(C(=O)OC(C)(C)C)C[C@H]2C)ccc1N1CCN(Cc2ccccc2)[C@@H](C)C1 do in these assays?
Wnt act: -8

How did CCc1nc2c(OCc3ccc4c(c3)OCO4)cccn2c1N(C=O)Cc1ccccc1 do in these assays?
Wnt act: 1

Results for CCOC(=O)C1CSCCS(=O)(=O)N1Cc1cccc(F)c1 (configuration not stated) ?
Wnt act: -6

How did CCN1CCN(Cc2c3ccccc3cc3ccccc23)CC1 do in these assays?
Wnt act: 49*; SR-BI DiI-HDL act: -27; SR-BI DiI inh: 27; HSF1 activator: 5; MITF TRPM1 HTS: 20

Results for Cc1ccc(SCC(=O)O/N=C(\N)c2ccc([N+](=O)[O-])cc2)cc1 ?
SR-BI DiI-HDL act: 9; SR-BI DiI inh: -9; HSF1 activator: 27; MITF TRPM1 HTS: -7

How did COc1cc(/C=N\NC(=O)c2ccc(-c3ccccc3)cc2)cc(OC)c1OC(C)=O do in these assays?
Wnt act: 7; SR-BI DiI inh: 49; MITF TRPM1 HTS: 28

How did Cc1ccc(/C=C/C(=O)Nc2ccncc2)o1 do in these assays?
SR-BI DiI-HDL act: 12; SR-BI DiI inh: -12; HSF1 activator: -6; MITF TRPM1 HTS: 15

How did Cc1nc2ccccc2c(N)c1C(=O)/C=C/c1ccccc1 do in these assays?
Wnt act: -2; SR-BI DiI-HDL act: -11; SR-BI DiI inh: 11; HSF1 activator: 64*

How did C=CCN=C1S/C(=C\c2ccc(N(C)C)cc2)C(=O)N1CC=C do in these assays?
Wnt act: 37*; SR-BI DiI-HDL act: -32; SR-BI DiI inh: 32; HSF1 activator: -8; MITF TRPM1 HTS: 99*

How did COc1ccc(C(C#N)N2N=C(C)CC2c2ccccc2)cc1 (configuration not stated) do in these assays?
Wnt act: 2; SR-BI DiI-HDL act: 6; SR-BI DiI inh: -6; HSF1 activator: -8; MITF TRPM1 HTS: -11

How did COc1ccc(-c2cc(C(F)(F)F)nc(SCC(=O)NCc3ccco3)n2)cc1OC do in these assays?
Wnt act: -5; SR-BI DiI-HDL act: -81; SR-BI DiI inh: 81*; HSF1 activator: 3; MITF TRPM1 HTS: 10

How did CCOc1ccc2nc3cc(N=Nc4ccc(N)nc4N)ccc3c(N)c2c1 do in these assays?
SR-BI DiI-HDL act: -17; SR-BI DiI inh: 17; MITF TRPM1 HTS: -74

How did CCOc1cc(Br)cc(/C=N/NC(=O)c2cccnc2)c1O do in these assays?
Wnt act: -2; SR-BI DiI-HDL act: -80; SR-BI DiI inh: 80*; HSF1 activator: -5; MITF TRPM1 HTS: -50

Bioassay records as filed in PubChem BioAssay.
